In PMC12005346 (ACS chemical neuroscience, 2023):
Where a name gives a salt, the structure may show the parent alone. *1 amine or outer side, *2 acyl side, *3 side chain or, on linkers, in order; H or OH if unused. Where a SMILES comes first, the peptide text is derived from it. Bridges are numbered along the chain shown (N, C = ends). Roman numbers before positions name the chains, in order. [ ]: non-standard residue; d: D form. Piperazine(1,4-diyl) = C1CN([*:2])CCN1[*:1]; Phe(4-F) = N[C@@H](Cc1ccc(F)cc1)C(=O)O; Dmt = Cc1cc(O)cc(C)c1C[C@H](N)C(=O)O; oXylylene = c1ccc(C[*:2])c(C[*:1])c1

How the values were obtained:
[1] = tested on: dependence and withdrawal; assay: Naloxone-precipitated withdrawal; type: in vivo, CD-1 mice; conditions: 3.2 mg/kg s.c. repeated dosing, naloxone 30 mg/kg i.p. on day 4
[2] = tested on: response to thermal nociceptive stimuli; assay: Hot plate test after i.c.v. administration; type: in vivo, mouse; conditions: i.c.v. 0.6 nmol/10 μL, 90 to 120 min after administration
Outline: (§1)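 Mice received test compound i.c.v. at 0.6 nmol/10 μL. Vehicle was DMSO/saline 1:5 v/v, 10 μL/mouse. Hot plate and tail flick responses to thermal stimuli were recorded as a time course starting 15 min after dosing and expressed as % MPE. Groups were N = 12 or 7. Analysis was two-way ANOVA with Tukey's test versus vehicle.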

[3] = tested on: response to thermal nociceptive stimuli; assay: Tail flick test after i.c.v. administration; type: in vivo, mouse; conditions: i.c.v. 0.6 nmol/10 μL, 90 to 120 min after administration
Outline: as §1

[4] = molecular target: human KOR expressed in CHO cells (Homo sapiens, UniProt P41145); assay: 35S-GTPγS coupling assay at KOR; type: biochemical
Sequence of human KOR expressed in CHO cells (P41145 whole entry): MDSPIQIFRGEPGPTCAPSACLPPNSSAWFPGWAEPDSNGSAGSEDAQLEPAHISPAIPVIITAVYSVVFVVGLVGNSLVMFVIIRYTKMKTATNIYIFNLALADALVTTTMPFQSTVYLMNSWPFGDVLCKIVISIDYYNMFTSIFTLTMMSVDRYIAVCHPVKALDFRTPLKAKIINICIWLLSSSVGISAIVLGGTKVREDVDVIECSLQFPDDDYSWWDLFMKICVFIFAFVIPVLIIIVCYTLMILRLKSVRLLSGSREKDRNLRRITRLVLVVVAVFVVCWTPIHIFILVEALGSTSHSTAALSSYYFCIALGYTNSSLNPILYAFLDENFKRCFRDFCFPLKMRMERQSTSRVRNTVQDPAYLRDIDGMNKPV
Outline: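 Test compounds stimulated 35S-GTPγS coupling at human MOR, DOR or KOR expressed in CHO cells. Reference agonists were included to validate the assay: DAMGO for MOR, SNC80 for DOR and U50,488 for KOR. EC50 and EMAX were calculated separately for each independent experiment and reported as mean ± SEM of N ≥ 3 experiments.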

[5] = tested on: formalin-induced pain; assay: Formalin test; type: in vivo, mouse; conditions: s.c. hind paw 100 nmol/20 μL, 15 min before formalin
Outline: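 Test compound (100 nmol/20 μL) was injected s.c. into the left dorsal hind paw 15 min before formalin (1% in saline, 20 μL/paw) in the same paw. Vehicle was DMSO/saline 1:5 v/v, […] s.c. Total licking/biting time was scored in the early and late phases. Analysis was two-way ANOVA with Tukey's test.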

CN1CC[C@]23c4c5ccc(O)c4O[C@H]2[C@@H](O)C=C[C@H]3[C@H]1C5 [morphine]
urine/feces output in naloxone-precipitated withdrawal [1]: comparable urine/feces output

biphalin
antinociceptive effect (% MPE), hot plate [2]: antinociceptive effects steadily decrease
antinociceptive effect (% MPE), tail flick [3]: antinociceptive effects steadily decrease

Cc1cc(O)cc(C)c1C[C@H](N)C(=O)N[C@@H]1CSCc2ccccc2CSC[C@@H](NC(=O)[C@@H](N)Cc2c(C)cc(O)cc2C)C(=O)NCC(=O)N[C@@H](Cc2ccc(F)cc2)C(=O)N2CCN(CC2)C(=O)[C@H](Cc2ccc(F)cc2)NC(=O)CNC1=O [MJ4, 2 TFA c(Dmt-D-Cys-Gly-P-F-Phe)2-piperazine o-Xylene] (I: H-[Dmt][dC]G[Phe(4-F)] / II: H-[Dmt][dC]G[Phe(4-F)]; linker I:2-II:2 via oXylylene; linker I:C-II:C via Piperazine(1,4-diyl))
KOR agonist activity, in words [4]: more potent agonist activity
licking/biting behavior induced by formalin, early phase [5]: did not change the effects induced by formalin
licking/biting behavior induced by formalin, late phase [5]: did not change the effects induced by formalin
